PubChem BioAssay AID588553 (Broad Institute, 2011)

Molecular target: Scavenger receptor class B member 1 (Mus musculus) (UniProt Q61009)
Experiment: inhibition of HDL lipid transfer via mSR-BI – ldlA[mSR-BI] CHO cells, powder samples, set 3, dose response (AID 588553)
Conditions: DiI-HDL uptake fluorescence, 3 h
In short: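 assay system = ldlA[mSR-BI] CHO cells | buffer or medium = F12 medium with BSA and HEPES | reagent = DiI-HDL at 10 µg/mL | timing = 3 h at 37 °C | signal = fluorescence, ex 550 nm, em 595 nm | control set = DMSO neutral control, BLT-1 positive control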

Sequence of Scavenger receptor class B member 1 (Mus musculus) (Q61009 whole entry, looked up): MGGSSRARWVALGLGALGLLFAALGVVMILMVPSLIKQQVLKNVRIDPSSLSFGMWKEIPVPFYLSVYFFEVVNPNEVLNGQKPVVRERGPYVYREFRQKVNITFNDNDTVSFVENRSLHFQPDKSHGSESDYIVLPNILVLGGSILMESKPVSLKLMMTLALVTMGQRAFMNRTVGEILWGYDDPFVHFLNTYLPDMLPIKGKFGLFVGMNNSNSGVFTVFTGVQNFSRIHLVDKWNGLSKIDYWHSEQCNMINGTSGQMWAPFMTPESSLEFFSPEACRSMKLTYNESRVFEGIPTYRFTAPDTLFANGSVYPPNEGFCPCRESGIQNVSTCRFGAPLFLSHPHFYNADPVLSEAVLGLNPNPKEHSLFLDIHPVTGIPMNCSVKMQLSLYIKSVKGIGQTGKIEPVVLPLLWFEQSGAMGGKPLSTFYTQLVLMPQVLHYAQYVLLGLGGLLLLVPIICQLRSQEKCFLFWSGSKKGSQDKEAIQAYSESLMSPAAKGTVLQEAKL

AC50 [µM] | Structure (SMILES)
< 0.015 | COc1cc(OC)cc(C(=O)Nc2nc(-c3ccc4c(c3)CCN4C(=O)CN(C)C)cs2)c1
0.0441 | CCC(=O)N1CCc2cc(-c3csc(/N=C(/OC)c4cc(OC)cc(OC)c4)n3)ccc21
0.0154 | COc1ccc(-c2cc(CC(=O)N(C3CCCCC3)C(C)C(=O)NC3CCCC3)no2)cc1OC (configuration not stated)
< 0.015 | O=C(Nc1nc(-c2ccc3c(c2)CCN3)cs1)c1ccco1
0.228 | COc1cc(OC)cc(C(=O)Nc2nc(-c3ccc4[nH]ccc4c3)cs2)c1
< 0.015 | COc1ccc(-c2nnn(CC(=O)N(CC(=O)NC3CCCC3)C3CCCCC3)n2)cc1OC
6.28 | COc1ccc(-c2nc(CC(=O)N(C3CCCCC3)C(C)C(=O)NC3CCCC3)cs2)cc1OC (configuration not stated)
13.9 | CC(C)(C)OC(=O)N1CCc2cc(-c3noc(NC(=O)c4ccco4)n3)ccc21
0.0895 | CCCN1CCc2cc(-c3csc(NC(=O)c4cc(OC)cc(OC)c4)n3)ccc21
0.18 | CCC(=O)N1CCc2cc(-c3csc(N(C)C(=O)c4cc(OC)cc(OC)c4)n3)ccc21
0.0447 | CCC(=O)Nc1ccc(-c2csc(NC(=O)c3cccc(OC)c3)n2)cc1
0.108 | CC(C(=O)NC1CCCC1)N(C(=O)Cn1nnc(-c2ccc(Cl)c(Cl)c2)n1)C1CCCCC1 (configuration not stated)
0.0292 | CCC(=O)N1CCc2cc(-c3csc(NC(=O)c4cccc(OC(F)(F)F)c4)n3)ccc21
< 0.015 | CCCCCCC1CCC/C1=N\NC(N)=S (configuration not stated)
< 0.015 | CCNC(=O)N1CCc2cc(-c3csc(NC(=O)c4cc(OC)cc(OC)c4)n3)ccc21
0.303 | O=C(CN(C(=O)Cn1nnc(-c2ccc(Cl)c(Cl)c2)n1)C1CCCCC1)NC1CCCC1

AC50 [µM] | Structure (SMILES)
0.113 | COc1cc(OC)cc(C(=O)Nc2nc(-c3ccc4c(c3)CCN4)cs2)c1
0.225 | CC(C(=O)NC1CCCC1)N(C(=O)Cn1nnc(-c2ccc3c(c2)OC(F)(F)O3)n1)C1CCCCC1 (configuration not stated)
2.01 | CCC(=O)Nc1ccc(-c2csc(NC(=O)c3ccco3)n2)cc1
< 0.015 | COc1cc(OC)cc(C(=O)Nc2nc(-c3ccc4c(c3)CCN4C(=O)OC(C)(C)C)cs2)c1
0.141 | CCC(=O)N1CCc2cc(-c3csc(NC(=O)c4cc5cccnc5o4)n3)ccc21
0.14 | CCC(=O)Nc1ccc(-c2csc(N)n2)cc1
0.017 | CC(C(=O)NC1CCCC1)N(C(=O)Cn1nnc(-c2ccc3c(c2)OCO3)n1)C1CCCCC1 (configuration not stated)
0.0174 | COc1cc(OC)cc(C(=O)Nc2nc(-c3ccc4c(c3)CCN4C(C)=O)cs2)c1
< 0.015 | O=C(CN(C(=O)Cn1nnc(-c2ccc3c(c2)OCO3)n1)C1CCCCC1)NC1CCCC1
< 0.015 | CCC(=O)N1CCc2cc(-c3csc(NC(=O)c4cc(OC)c(OC)c(OC)c4)n3)ccc21
< 0.015 | COCC(=O)N1CCc2cc(-c3csc(NC(=O)c4cc(OC)cc(OC)c4)n3)ccc21
0.0653 | O=C(CN(C(=O)Cn1nnc(-c2ccc3c(c2)OC(F)(F)O3)n1)C1CCCCC1)NC1CCCC1
0.0529 | CCC(=O)N1CCc2cc(-c3csc(NC(=O)c4cc(OC)cc(OC)c4)n3)ccc21
0.0269 | COC(=O)N1CCc2cc(-c3csc(NC(=O)c4cc(OC)cc(OC)c4)n3)ccc21
0.836 | CC(C(=O)NC1CCCC1)N(C(=O)Cn1nnc(-c2ccc3c(c2)OCO3)n1)C1CCOCC1 (configuration not stated)
0.0587 | CCC(=O)N1CCc2cc(-c3csc(NC(=O)c4ccco4)n3)ccc21
